Assay outcomes as filed in PubChem BioAssay.
Rows were chosen to be rich in hits. Some 1.1% of all compounds tested hit in one or more screens of this group.
PMI act satM6P: PMI (human) activation, high substrate. P34949. coupled PMI enzyme assay, resazurin fluorescence, 20 min; stronger effect = higher value; 1 = untreated enzyme, 0 = substrate-free blank. activation factor at 20 µM. actives 0.34% (n = 190,000). AID 1216;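 active = activation factor of 2 or more at 20 µM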
Target sequence (P34949 whole entry, looked up): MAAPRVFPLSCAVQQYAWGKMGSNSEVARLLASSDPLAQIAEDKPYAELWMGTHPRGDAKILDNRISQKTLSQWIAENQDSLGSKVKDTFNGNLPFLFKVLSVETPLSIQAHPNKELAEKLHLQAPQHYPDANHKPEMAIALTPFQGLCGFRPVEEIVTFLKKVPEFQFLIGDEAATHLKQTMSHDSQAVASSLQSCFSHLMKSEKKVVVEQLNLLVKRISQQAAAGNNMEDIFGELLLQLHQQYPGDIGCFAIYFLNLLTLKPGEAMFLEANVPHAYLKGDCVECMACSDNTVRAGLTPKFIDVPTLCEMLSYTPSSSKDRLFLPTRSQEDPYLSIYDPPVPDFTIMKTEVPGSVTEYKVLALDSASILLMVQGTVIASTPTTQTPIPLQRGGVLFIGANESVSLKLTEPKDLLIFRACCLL
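Test system: human phosphomannose isomerase with PGI, G6PDH, diaphorase coupling enzymes; amount: 15 ng/mL PMI; incubation: enzyme reaction with compound 20 min at room temperature; technique: resorufin fluorescence (Ex 544/Em 590 nm) from resazurin via diaphorase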
G6PDH CS: inhibits Leuconostoc G6PDH, flagging false hits in G6PDH-based assays; actives 0.12% (n = 200,000); Purified L. mesenteroides G6PDH, diaphorase/resazurin coupled fluorescence, 45 min; inhibition, % at 5 µM; in the data active = inhibition above about 50%
Diaphorase inh: counter-screen for diaphorase-based assays: diaphorase inhibitors and chemical oxidizers | diaphorase resazurin-to-resorufin fluorescence, NADH, 16 min; bacterial (C. kluyveri) enzyme, not human | inhibition, % at 20 µM | actives 0.69% (n = 190,000) | AID 1217;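 active = primary screen inhibition at 20 µM above a set limit, cut at about 50% in these data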;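 note: plate controls were DMSO with full reaction for no effect and wells lacking NADH for full effect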
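System: Bacterial diaphorase enzyme (C. kluyveri) | Incubation: 16-min room-temperature incubation before reading | Benchmarks: No-NADH positive control and DMSO neutral control | Measured by: Resorufin fluorescence 544/590 nm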
Diaph act CS: diaphorase activation or chemical reduction counter-screen. activation factor at 20 µM. actives 0.005% (n = 190,000). Diaphorase/resazurin coupled assay, resorufin fluorescence, 16 min; stronger effect = higher value; 1 = vehicle wells, 0 = NADH-free wells;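 active = diaphorase activity raised at least twofold by the compound at 20 µM; inactive = activation factor below 2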
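System – purified diaphorase enzyme from Clostridium kluyveri · Input – enzyme 0.07 U/mL final · Also added – final NADH 0.114 mM, resazurin 0.1 mM · Measured by – fluorescence of resorufin, 544 nm excitation, 590 nm emission · Timing – 16 min enzyme reaction, ambient temperature · Measure – resorufin increase flagging diaphorase activators or reducers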
DTT redox prof: compounds producing H2O2 with reducing agent – biochemical, NIH compound library profiling, artefact control for MLSCN library redox annotation, primary screen; DTT-dependent redox cycling H2O2, phenol red/HRP absorbance; 100% = 100 µM peroxide control, 0% = buffer; activation, % at 10 µM; actives 0.03% (n = 200,000); AID 878;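 active = activation of at least 50% relative to the plate's high and low controls in the primary single-dose screen; inactive = activation below 50%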;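 note: compound incubated with DTT at 0.8 mM final as the reducing agent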
PMI activator: phosphomannose isomerase (human) activation; AID 1214; P34949; activation factor at 20 µM; purified human PMI, coupled resazurin fluorescence, 20 min; stronger effect = higher value; 1 = vehicle control, 0 substrate-free wells; actives 0.005% (n = 190,000);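 active = activation factor of 2 or more at 20 µM, relative to plate controls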
* marks the source's active call; other numbers are inactive results; / = not tested or not shown.

SMILES	PMI act satM6P	G6PDH CS	Diaphorase inh	Diaph act CS	DTT redox prof	PMI activator
C/C(=N\Nc1ccccc1Cl)c1ccc(-n2ccnc2)cc1	2.7*	-1	-21	1.2	-1	1.7
NC1=C([N+](=O)[O-])C(c2ccc(F)cc2)C2=C(CCCC2=O)O1 (stereo unspecified)	1.2	0	2	1	0	1.2
C=CCO/N=C(/C)c1ccc(Oc2cnccn2)cc1	1	2	2	1	-2	1
Cn1c(=O)c2c(nc(CN3CCc4ccccc4C3)n2CCCO)n(C)c1=O	2.2*	3	3	1	0	1.8
Cc1cccc(NC(=O)c2sc3nc(-c4ccccc4)cn3c2C)n1	0.8	-53	10	0.9	1	0.8
COc1ccc(NC(=O)CN(c2ccccc2)S(=O)(=O)N(C)C)cc1Cl	1	-4	68*	0.3	-1	1
Oc1ccc(C=Nc2cccc3ncccc23)c(O)c1	0.6	-40	45	0.5	4	0.5
COc1ccc2ccccc2c1C1CC(=O)N2CN(C)CSC2=C1C#N (stereo unspecified)	0.3	21	52*	0.5	2	0.5
Nc1c(C(=O)Nc2ccccc2)sc2nc3c(c(-c4ccco4)c12)CCC3	0.7	2	69*	0.3	1	0.9
CCN1c2ccccc2N(C)C1(C)c1ccccc1 (stereo unspecified)	0.5	-5	59*	0.4	1	0.4
Cc1ccc(N/N=C/c2c(C)c(C#N)c(=O)n(C)c2O)cc1C	0.8	30	69*	0.3	0	0.6
CCOC(=O)c1c(-c2ccccc2)csc1NC(=O)c1cc(S(=O)(=O)N2CCOCC2)ccc1C	0.9	-12	16	0.8	0	0.9
CCSC1=N/C(=C\c2ccc(-c3ccccc3[N+](=O)[O-])o2)C(=O)S1	0.8	46	63*	0.4	1	0.9
CC(/C=C/c1ccco1)=N\NC(=O)CNc1ccc2ccccc2c1	0.3	3	56*	0.4	-1	0.6
CCOc1ccccc1Nc1nnc(SCc2nnc(-c3cc(OC)c(OC)c(OC)c3)o2)s1	1	-20	42	0.6	0	0.9
O=C(COC(=O)c1cccc(S(=O)(=O)N2CCc3ccccc3C2)c1)NCc1ccco1	1.3	0	16	0.8	-3	1
Cc1cccc2cc(CNCc3ccccc3)c(Cl)nc12	0.9	9	15	0.8	-1	0.9
CC1(CCc2ccccc2)NC(=S)N(c2ccccc2)N1 (stereo unspecified)	2.8*	10	9	0.9	0	1.5
Oc1c(CN2CCc3ccccc3C2)cc(Cl)c2cccnc12	0.5	0	68*	0.3	-1	0.6
Cc1onc(-c2c(F)cccc2Cl)c1C(=O)N1CCOC12CCCCC2	1	4	0	1	-2	1
Cc1cc2oc(=O)cc(CN3CCCc4ccccc43)c2cc1C	2.3*	5	1	1	-3	1.1
COc1cccc(CN2CCN(Cc3cc(OC)c(OC)cc3[N+](=O)[O-])CC2)c1	0.5	15	50*	0.5	-5	0.5
COC(=O)CCSCC(=O)N1N=C(c2ccc(OC)cc2)CC1c1cccc(OC)c1OC (stereo unspecified)	1	-4	15	0.8	-1	1
Cc1ccc(C(=O)N2CCCC(C(=O)c3ccc(Oc4ccccc4)cc3)C2)cn1 (stereo unspecified)	0.9	4	28	0.7	-1	0.9
O=C(CCc1ccc(S(=O)(=O)N2CCOCC2)cc1)N/N=C/c1ccc(O)c(O)c1O	0.3	10	71*	0.3	0	0.4
SMILES	PMI act satM6P	G6PDH CS	Diaphorase inh	Diaph act CS	DTT redox prof	PMI activator
COc1nc(N=C(N)N)nc2ccc(C)cc12	0.8	-12	-4	1	0	0.8
COc1ccc(S(=O)(=O)Nc2ccc(O)c(Sc3ncn[nH]3)c2)cc1	0.9	4	15	0.8	0	0.9
CCn1c(C)c(C(C)=O)c(N2CCCC2)nc1=S	1	-6	57*	0.4	1	1
COc1ccc(C(CC(=O)NCC(OC)OC)NS(=O)(=O)c2ccc(Cl)cc2)cc1 (stereo unspecified)	1	6	3	1	1	1
COc1cc2c(cc1OC)CN(c1nc(-c3cccnc3)nc3ccccc13)CC2	1	-6	-3	1	-1	1.1
CN(c1ccccc1)S(=O)(=O)c1cccc(NS(=O)(=O)c2ccc(/C=C/C(=O)O)cc2)c1	1.3	10	59*	0.4	0	1.4
Cc1ccc2[nH]c3c(c2c1)CCc1cn[nH]c1-3	0.4	-45	70*	0.3	1	0.3
CCOc1ccc(-n2c(=S)sc3c(=O)[nH]c(SCC(=O)NC(C)CC)nc32)cc1 (stereo unspecified)	1.1	1	32	0.7	0	1
O=c1c(OC2OC(CO)C(O)C(O)C2O)c(-c2ccc(O)c(O)c2)oc2cc(O)cc(O)c12 (stereo unspecified)	0.7	41	62*	0.4	0	0.4
CN(C)/N=C1\CCS(=O)(=O)c2sccc21	0.8	2	17	0.8	0	0.9
CCOc1ccc(C=Nc2cccc3ncccc23)cc1	0.3	12	51*	0.5	3	0.4
COCC(C)N1CC(O)=C(c2nc(-c3ccc(Cl)cc3)cs2)C1=N (stereo unspecified)	1	-2	12	0.9	1	1
COCCCNC(=S)NCCCNc1nc2cc(C)cc(C)c2cc1C#N	2.5*	10	18	0.8	0	1.6
CC1=CC(=O)c2c(O)ccc(O)c2C1=O	1.3	58*	54*	0.5	1	1.5
CC(Oc1ccccc1)C(=O)Nc1nnc(C2CCCCC2)s1 (stereo unspecified)	0.9	9	6	0.9	-1	1
CN(C)c1ccc(C(=S)N2CCCCC2)cc1Br	0.9	9	11	0.9	0	0.9
CCOC(=O)c1ccc(NC(=O)CSc2n[nH]c(-c3ccncc3)n2)cc1	1	-24	51*	0.5	0	0.9
Cc1occc1-c1nnc(SCC(=O)Nc2ccccc2)n1C	1	6	78*	0.2	-1	1
O=C(NCC1CCCO1)c1cn(-c2ccccc2)nc1-c1ccccc1 (stereo unspecified)	0.9	7	58*	0.4	0	0.9
Cc1ccc(O)c(NC2=C(Cl)C(=O)N(Cc3ccccc3)C2=O)c1	0.8	12	51*	0.5	-1	0.7
Nc1c(C(=O)NCc2ccco2)sc2nc3c(cc12)C(=O)CCC3	1.2	-41	53*	0.5	0	1
CCOc1ccccc1/C=N/NC(=O)CNC(=O)c1cccs1	1.1	-4	3	1	0	1.1
CCOc1ccc2[nH]c(=O)c(CN(CCN3CCCC3)C(=S)Nc3ccccc3OC)cc2c1	0.9	9	3	1	-1	0.9
